Fewer inactive variants are shown than the library holds.
B1: tRNA (parent)
chain: GUUCCGUUGGCGUAAUGGUAACGCGUCUCCCUCCUAAGGAGAAGACUGCGGGUUCGAGUCCCGUACGGAACG

Variants of: B1
Test: yeast fitness relative to wild type (ratio to wild type); higher = fitter; tRNA-Arg(CCU), competitive growth, 37 C, YPD
Outline: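 Variants of the tRNA-Arg(CCU) gene, chemically synthesised with a 3% per-site mutation rate at 69 sites, were placed at the native genomic locus in Saccharomyces cerevisiae. The pooled strains were competed in YPD at 37°C for 24 hours in six parallel replicates. Gene amplicons from the start population and from each end population were read by 100-nucleotide paired-end sequencing. Darwinian fitness relative to wild type came from changes in genotype frequencies; genotypes needed ≥ 100 starting reads, and estimates < 0.5 were set to 0.5.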

Q: For GUUCCGUUGGCGUAGUGGUAACGGGUCUUCCUCGCAAGGAGAAGAGUGCGGGUUCGAGUCCCGUGCGGAACG, which yeast fitness is on record?
A: The yeast fitness was at most 0.5.

Q: Which yeast fitness does the source give for GUUCCGUUGGCGUAGUGGUAACGUGUCUUGCUCCGAAGGAGAAGACUGCGGGUUCGAGUCCCGUAUGGAACG here?
A: Its yeast fitness is at most 0.5.

Q: For GUUCCGUUGGCGUAGUGGUAACGCGUUUCCCUCCUAAGGAGAAGACUGCGGGUUCGAGUCCCGUACGGUACG, which yeast fitness is on record?
A: The yeast fitness was 0.808.

Q: For GUUCCGUUGGCGUAGUGGUAACGGGUCUUCCUCGCAAGGAGAAGAGUGCGGGUUCGAGUCCCGUACGGAACG, which yeast fitness is on record?
A: The yeast fitness was 0.618.

Q: With GUUCCGUUGGCGUAGUGGUAACGCGUAUCCAUCCUAAGGAGAAGACUGCGGGUUCGCGUCCCGUACGGAACG as the variant, how does the yeast fitness read?
A: Its yeast fitness is at most 0.5.

Q: With GUUCCGUUGGCGUAGUGGUAACGCGUCUCCCUCCUAAGGAGAAGUCUGUGGGUUCGAGUGCCGUACGGAACG as the variant, how does the yeast fitness read?
A: The yeast fitness was at most 0.5.

Q: With GUUCCGUUGGCGUAGUGGUAAUGCGUCUCCCUCCUUAGGAGAAGACUGCGGGUUCGAGUCCUGUACGGAACG as the variant, how does the yeast fitness read?
A: Its yeast fitness is at most 0.5.

Q: For GUUCCGUUGGCGUAGUGGUAACGCGUCUCCCUCCUAAGGAGAUGACUGCGGGUUCGAGUCCCGUACGGAACG, which yeast fitness is on record?
A: The yeast fitness was 0.925.

Q: Which yeast fitness does the source give for GUUCCGUUGGCGUAGUGGUAACGAGUCUGCCUCCGAAGGACAAGACUGCGGGUUCGAGUCCUGAACGGAACG here?
A: The yeast fitness was at most 0.5.

Q: With GUUCCGUUGGCGUAGUGGUAAGCCGUCUCCCUCCUAAGGAGACGACUGCCGGUUCGAGUCCCGUACGGAUCG as the variant, how does the yeast fitness read?
A: The yeast fitness was at most 0.5.

Q: Which yeast fitness does the source give for GUUCCGUUGGCGUAGUGGUAACGCGUCUGCCUCCUAAGGAGAAGAUUGCGGGUUCGAGUCCCGUACGGAACG here?
A: The yeast fitness was 0.52.

Q: With GUUCCGUUGGCGUAGUGGUAACGCGUCUCCCUCCUAAGGAGAUGACUGCGGGUUCGAGUCCCGUACGCAACG as the variant, how does the yeast fitness read?
A: Its yeast fitness is 0.581.

Q: With GUUCCGUUGGCGUAGUGGUAACGCGUCUCCCUCCUAAGGAGAAGUCUACGGGUUCAAGUCCCGUACGGAACG as the variant, how does the yeast fitness read?
A: The yeast fitness was 0.717.

Q: For GUUCCGUUGGCGUAGUGGUAACGCGUGUCCCUCCUAAGGAGAAGACUGCGGGUUCGAGUCCCGUACGGAACG, which yeast fitness is on record?
A: Its yeast fitness is 0.564.

Q: For GUUCCGUUGGCGUAGUGGUAACGCGUUUCCCUCCUAAGGAGAAGACUGCGGGUUCGAGUCCCGUACGGAACG, which yeast fitness is on record?
A: Its yeast fitness is 0.939.

Q: For GUUCCGUUGGCGUAGUGGUAACGCGUCUCCCUCCUAAGGAGAAGACUGCGGGUUCGUGUCCCGUACGUAACG, which yeast fitness is on record?
A: The yeast fitness was at most 0.5.

Q: For GUUCCGUUGGCGUAGUGGUAACGCGUUUUCCUCCUACGGAGAAGACUGCGGGUUCGAGUUCCGUACGGCACG, which yeast fitness is on record?
A: Its yeast fitness is at most 0.5.

Q: Which yeast fitness does the source give for GUUCCGUUGGCGUAGUGGUAAUGCGUCUCCCUCCUAAGGAGAAGACUGCGGGUUCGAGUCCCGUACGCAACG here?
A: Its yeast fitness is at most 0.5.

Q: Which yeast fitness does the source give for GUUCCGUUGGCGUAGUGGUAACGCGUCUCCCUCCUAAGGAGAAGCCUGCGGGUUCGAGUCCCGUACGGUACG here?
A: The yeast fitness was 0.779.

Q: Which yeast fitness does the source give for GUUCCGUUGGCGUAGUGGUAACGCGUCUGCCUCCUAAGGAGAAGACUGCGGGUUCGAGUCCCGUACGGAACG here?
A: The yeast fitness was 0.635.

Q: Which yeast fitness does the source give for GUUCCGUUGGCGUAGUGGUAACGCGUCUACCUCCUAAGGAGAAGACUGCGGGUUCGAGUCCCGUACGGAACG here?
A: Its yeast fitness is 0.558.

Q: Which yeast fitness does the source give for GUUCCGUUGGCGUAGUGGUAACGCGUCUCCCUCCUAAGGAGAAGUCUGCGGGUUCGAGUCGCGUACGGAACG here?
A: Its yeast fitness is 0.6.

Q: For GUUCCGUUGGCGUAGUGGUAACGCGUCUCCCUCCUAAGGAGAAGCCUGCGGGUUCGAGUCCCGUACGGAACG, which yeast fitness is on record?
A: The yeast fitness was 0.796.

Q: Which yeast fitness does the source give for GUUCCGUUGGCGUAGUGGUAACGCGUCUCCCUCCUAAGGAGAAGGCUGCGGGUUCGAGUCCCGUACGGAACG here?
A: The yeast fitness was 0.853.

Q: For GUUCCGUUGGCGUAGUGGUAACGGGUCUCCCUCCUAAGGAGAAGACUCCGGGUUCGAGUCCCGUACGGAACG, which yeast fitness is on record?
A: The yeast fitness was at most 0.5.

Q: For GUUCCGUUGGCGUAGUGGUAACGCGUCUACCUCCUAAGAAGAAGACUGCGGGUUCGAGUCCCGUACGGAACG, which yeast fitness is on record?
A: The yeast fitness was 0.572.

Q: For GUUCCGUUGGCGUAGUGGUAACGCGUUUCCCUCCUAAGGAGAAAACUGCGGGUUCCAGUCCCGUACGGAACG, which yeast fitness is on record?
A: The yeast fitness was at most 0.5.

Q: With GUUCCGUUGGCGUAGUGGUAACGCGUCUCCCUCCUAAGGAGAAGCCUGCGGGUUCGAGUCUCGUACGGAACG as the variant, how does the yeast fitness read?
A: The yeast fitness was 0.574.

Q: With GUUCCGUUGGCGUAGUGGUAACGCGUAUCCCUCCUAAGGAGAAGAUUGCGGGUUCGAGUCCCGUACGGAACG as the variant, how does the yeast fitness read?
A: The yeast fitness was 0.627.

Q: For GUUCCGUUGGCGUAGUGGUAACGCGUUUCCCUCCUAAGGAGAAGACUGCGGGUUCGAGUCCGGUACGGAACG, which yeast fitness is on record?
A: Its yeast fitness is 0.627.

Q: With GUUCCGUUGGCGUAGUGGUAACGCGUCUGCCUCGUAAGGAGAAGACUGCGGGUUCGAGUCCCGCACGGAACG as the variant, how does the yeast fitness read?
A: Its yeast fitness is at most 0.5.

Q: Which yeast fitness does the source give for GUUCCGUUGGCGUAGUGGUAACGCGUGUCCCUCCUAAGGAGAAGACUGCGGGUUUGAGUCCCGUACGGAACG here?
A: The yeast fitness was at most 0.5.

Q: Which yeast fitness does the source give for GUUCCGUUGGCGUAGUGGUAACGCGUAUCCCUCCUAAGGAGAAAACUGCGGGUUCGAGUCCUGUUCGGAACG here?
A: The yeast fitness was at most 0.5.

Q: Which yeast fitness does the source give for GUUCCGUUGGCGUAGUGGUAACGCGUAUCCCUCCUAAGGAGAAGACUGCGCGUUCGAGUCCCGUACGGAACG here?
A: Its yeast fitness is at most 0.5.

Q: Which yeast fitness does the source give for GUUCCGUUGGCGUAGUGGUAACGCGUCUGCCUCGUAAGGAGAAGACUGCGGGUUCGAGUCCCGUAGGGAACG here?
A: The yeast fitness was at most 0.5.

Q: With GUUCCGUUGGCGUAGUGGUAACGGGACUCCCUCCUAAGGAGAAGACUGCGGAUUCGAGUCCCGUACGCAACG as the variant, how does the yeast fitness read?
A: Its yeast fitness is 0.717.

Q: For GUUCCGUUGGCGUAGUGGUAACGCGUCUCCCUCCUAAGGAGAGGACUGCGGGGUCGAGUCCCAUACGGAACG, which yeast fitness is on record?
A: Its yeast fitness is at most 0.5.

Source: the RNAGym collection of RNA variant scans (doi:10.1126/science.aae0568)
